Measurements gathered from unrelated publications.
Protocols differ between the studies behind these lines.
Target: Mitogen-activated protein kinase kinase kinase 20 (MAP3K20, Homo sapiens, UniProt Q9NYL2)

SMILES | assay | conditions | measurement | value
COc1ncccc1-c1cnn2ccc(N3CCN(C(=O)OC(C)C)CC3)nc12 | binding, competition with immobilised ligand | 1 µM | remaining binding | 78%
COc1cc(Nc2ncc(F)c(Nc3ccc4c(n3)NC(=O)C(C)(C)O4)n2)cc(OC)c1OC | binding | 10 µM | inhibition | 44%
Cn1cc(-c2cccc(N3CCc4c(sc5c4CC(C)(C)C5)C3=O)c2CO)cc(Nc2ccncn2)c1=O | enzyme activity, inhibitor | 1 µM | inhibition | -1%
Cn1cncc1[C@](O)(COc1ccc(C#N)cc1-c1ccc(OC(F)(F)F)cc1)c1ccc(C#N)cc1 | cell-free assay, competition with immobilised ligand | 1 µM | remaining binding | 100%
Cc1nn(C)cc1-c1nc2c(N3CCN(Cc4ccc(Cl)cc4)CC3)c(Cl)cnc2[nH]1 | binding, competition with immobilised ligand | 1 µM | remaining binding | 71%
Cn1cc(-c2cc(F)cc(N3CCn4c(cc5c4CCCC5)C3=O)c2CO)cc(Nc2ccc(N3CCN(C4COC4)CC3)cn2)c1=O | enzyme activity, inhibitor | 0.1 µM | inhibition | -3%
O=c1[nH]c2ccccc2n1C1CCN(Cc2ccc(-c3[nH]c4cc5ncnc5cc4nc3-c3ccccc3)cc2)CC1 | cell-free assay | 0.5 µM | remaining signal | 106%
Nc1ncc(-c2nc(N3CCOCC3)nc(N3CCOCC3)n2)c(C(F)F)n1 | binding, competition with immobilised ligand | 10 µM | remaining binding | 80%
Cc1ccc(C(=O)Nc2ccc(CN3CCN(C)CC3)c(C(F)(F)F)c2)cc1C#Cc1cnc2cccnn12 | thermal stability, DSF | 10 µM | ΔTm | 15 °C
CC(C)(C)c1cc(C=C(C#N)C#N)cc(Br)c1O | enzyme activity, inhibitor | 0.5 µM | remaining activity | 91.2%
